One block for each compound: values may come before it.
Key:
Plasmodium falciparum = experiment: Antiplasmodial activity against chloroquine-resistant Plasmodium falciparum W2 as parasite DNA microfluorimetric assay; format: functional, organism-based
Outline: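 P. falciparum W2 (chloroquine-resistant) grown by the Trager–Jensen method at 2% hematocrit in RPMI 1640 with 10% human serum. Growth inhibition read microfluorimetrically by PicoGreen intercalation into parasite DNA. IC50 in µM.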

Trypanosoma cruzi = experiment: Antitrypanosomal activity against Trypanosoma cruzi Tulahuen C4 infected in african green monkey Vero cells assessed as growth inhibition of […] by beta-galactosidase reporter gene assay; format: functional, organism-based
Outline: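 Recombinant Tulahuen clone C4 expressing β-galactosidase reporter; […] grown inside Vero cells with test samples. β-Gal cleavage of chlorophenol red-β-D-galactoside (CPRG) read colorimetrically at 570 nm. IC50 taken as concentration giving 50% inhibition of parasite growth versus untreated control, on duplicate samples.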

Structure (SMILES): CCCCCCCCCC(=O)NCCc1ccc(O)cc1
- IC50 (Plasmodium falciparum): 72 µM

Structure (SMILES): CC[C@H](O)CC(=O)NCCc1ccc(O)cc1
- IC50 (Plasmodium falciparum): > 50 µM

Structure (SMILES): CCCCCCCCCCCC(=O)NCCc1ccc(O)cc1
- IC50 (Plasmodium falciparum): 47 µM

Structure (SMILES): NCCc1ccc(O)cc1 [TYRAMINE]
- IC50 (Plasmodium falciparum): 160 µM

Structure (SMILES): O=C(NCCc1ccc(OC(=O)c2ccccc2)cc1)c1ccccc1
- IC50 (Plasmodium falciparum): 64 µM

Structure (SMILES): O=C(NCCc1ccc(O)cc1)c1ccccc1
- IC50 (Plasmodium falciparum): > 50 µM

Structure (SMILES): CO[C@H]1O[C@H](COC(=O)c2ccccc2)[C@H](OC(=O)c2ccccc2)[C@H](OC(=O)c2ccccc2)[C@H]1OC(=O)c1ccccc1
- IC50 (Trypanosoma cruzi): > 50 µM
- IC50 (Plasmodium falciparum): 29 µM

Structure (SMILES): CO[C@@H]1OC[C@H](OC(=O)c2ccccc2)[C@H](OC(=O)c2ccccc2)[C@H]1OC(=O)c1ccccc1
- IC50 (Trypanosoma cruzi): > 50 µM
- IC50 (Plasmodium falciparum): 21 µM

Structure (SMILES): CCCCCCCCCCCCNC(=O)CCc1ccc(O)cc1
- IC50 (Plasmodium falciparum): 24 µM

Structure (SMILES): CCCCCCCCCC(C)CC(=O)NCCc1ccc(O)cc1 (stereo not given)
- IC50 (Trypanosoma cruzi): > 50 µM
- IC50 (Plasmodium falciparum): 45 µM

Structure (SMILES): CC/C=C\C/C=C\C/C=C\CCCC(=O)NCCc1ccc(O)cc1
- IC50 (Plasmodium falciparum): 38 µM

Structure (SMILES): CCCCO[C@@H]1OC[C@H](OC(C)=O)[C@H](OC(C)=O)[C@H]1OC(C)=O
- IC50 (Trypanosoma cruzi): > 50 µM
- IC50 (Plasmodium falciparum): > 50 µM

Structure (SMILES): CO[C@@H]1O[C@H](COC(=O)c2ccccc2)[C@H](OC(=O)c2ccccc2)[C@H](OC(=O)c2ccccc2)[C@H]1OC(=O)c1ccccc1
- IC50 (Trypanosoma cruzi): > 50 µM
- IC50 (Plasmodium falciparum): > 50 µM

Structure (SMILES): CCCCCCCCC/C(C)=C\C(=O)NCCc1ccc(O)cc1
- IC50 (Trypanosoma cruzi): > 50 µM
- IC50 (Plasmodium falciparum): 36 µM

Structure (SMILES): CO[C@@H]1O[C@H](C)[C@H](OC(=O)c2ccccc2)[C@H](OC(=O)c2ccccc2)[C@H]1OC(=O)c1ccccc1
- IC50 (Trypanosoma cruzi): > 50 µM
- IC50 (Plasmodium falciparum): 36 µM

Structure (SMILES): CCCCCCCCCCCC(=O)O[C@@H]1[C@@H](OC(=O)CCCCCCCCCCC)[C@@H](OC)OC[C@@H]1OC(=O)CCCCCCCCCCC
- IC50 (Trypanosoma cruzi): > 50 µM
- IC50 (Plasmodium falciparum): > 50 µM

Structure (SMILES): O[C@@H]1[C@@H](O)[C@@H](O)CO[C@H]1O [L-ARABINOSE]
- IC50 (Trypanosoma cruzi): > 50 µM
- IC50 (Plasmodium falciparum): > 50 µM

Structure (SMILES): CC(=O)NCCc1ccc(O)cc1
- IC50 (Plasmodium falciparum): > 50 µM

Structure (SMILES): CO[C@H]1OC[C@H](OC(=O)c2ccccc2)[C@H](OC(=O)c2ccccc2)[C@H]1OC(=O)c1ccccc1
- IC50 (Trypanosoma cruzi): > 50 µM
- IC50 (Plasmodium falciparum): 35 µM

Structure (SMILES): CCCCCCCCCCCCCC(=O)NCCc1ccc(O)cc1
- IC50 (Plasmodium falciparum): 34 µM

Structure (SMILES): C=C[C@]1(C)Cc2occ(C)c2C[C@H]1C(=C)OC(C)=O
- IC50 (Trypanosoma cruzi): 173 µM
- IC50 (Plasmodium falciparum): 42 µM

Structure (SMILES): CO[C@@H]1OC[C@H](OC(C)=O)[C@H](OC(C)=O)[C@H]1OC(C)=O
- IC50 (Trypanosoma cruzi): > 50 µM
- IC50 (Plasmodium falciparum): > 50 µM

Structure (SMILES): CCCCCCC(O)CCCCCCCCCCC(=O)NCCc1ccc(O)cc1 (stereo not given)
- IC50 (Plasmodium falciparum): 62 µM

- IC50 (Trypanosoma cruzi): 11 µM
Structure (SMILES): CC1CS(=O)(=O)CCN1/N=C/c1ccc([N+](=O)[O-])o1 (stereo not given) [NIFURTIMOX]

Structure (SMILES): C=C[C@H]1CC[C@H]2[C@@H]3CC=C4C[C@@H](O[C@@H]5OC[C@@H](O)[C@@H](OC(C)=O)[C@@H]5O)CC[C@]4(C)[C@H]3CC[C@]12C
- IC50 (Trypanosoma cruzi): 96 µM
- IC50 (Plasmodium falciparum): 67 µM

Structure (SMILES): CO[C@H]1O[C@H](C)[C@H](OC(=O)c2ccccc2)[C@H](OC(=O)c2ccccc2)[C@H]1OC(=O)c1ccccc1
- IC50 (Trypanosoma cruzi): > 50 µM
- IC50 (Plasmodium falciparum): 43 µM

Structure (SMILES): C=C[C@H]1CC[C@H]2[C@@H]3CC=C4C[C@@H](O[C@@H]5OC[C@@H](OC(C)=O)[C@@H](O)[C@@H]5O)CC[C@]4(C)[C@H]3CC[C@]12C
- IC50 (Trypanosoma cruzi): 101 µM
- IC50 (Plasmodium falciparum): 80 µM

Structure (SMILES): CCCCCCCCCCCC(=O)O[C@@H]1[C@@H](OC(=O)CCCCCCCCCCC)[C@H](OC)OC[C@@H]1OC(=O)CCCCCCCCCCC
- IC50 (Trypanosoma cruzi): > 50 µM
- IC50 (Plasmodium falciparum): > 50 µM

Structure (SMILES): O=C(CCCCC(=O)NCCc1ccc(O)cc1)NCCc1ccc(O)cc1
- IC50 (Plasmodium falciparum): 117 µM

Structure (SMILES): C=C[C@H]1CC[C@H]2[C@@H]3CC=C4C[C@@H](O[C@@H]5OC[C@@H](OC(C)=O)[C@@H](OC(C)=O)[C@@H]5OC(C)=O)CC[C@]4(C)[C@H]3CC[C@]12C
- IC50 (Trypanosoma cruzi): 28 µM
- IC50 (Plasmodium falciparum): 28 µM

Structure (SMILES): CCCCCCCCCCCC(=O)NCCc1cc(Br)c(O)c(Br)c1
- IC50 (Plasmodium falciparum): 17 µM

Structure (SMILES): O=CNCCc1ccc(O)cc1
- IC50 (Plasmodium falciparum): > 50 µM

Structure (SMILES): CC(=O)O/C1=C/Cc2c(C)coc2C/C(C)=C/CC1
- IC50 (Plasmodium falciparum): > 50 µM
